Experimental data taken from ChEMBL document CHEMBL2157952, “Chemotherapy of leishmaniasis. Part IX: synthesis and bioevaluation of aryl substituted ketene dithioacetals as antileishmanial agents” (Bioorg Med Chem Lett, 2012).
Calls of active or inactive are those of the source. No cut-off for these calls is given here.

Columns and labels:
[1] = test system: Leishmania donovani; assay: Antileishmanial activity against Leishmania donovani amastigotes infected in mouse J774A.1 cells after 72 hrs by luciferase reporter gene based luminometric analysis; format: functional, organism-based; settings: J774.A1, 72 h
Outline: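 J-774A.1 macrophages seeded at 4 × 10⁴/well in RPMI-1640 + 10% FCS, 37 °C, CO₂. After 24 h, infected with stationary-phase luciferase-expressing promastigotes (4 × 10⁵/well). Medium replaced with compound, seven-point twofold dilutions from 40 µM, for 72 h. Steady Glo added, luminescence read as RLU. IC50 by nonlinear regression with four-parameter Hill fit.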

[2] = Cytotoxicity against human KB cells assessed as cell viability after 72 hrs by MTT assay; format: cell-based
Outline: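 Exponentially growing KB cells at 1 × 10⁵/well exposed 72 h at 37 °C in humidified CO₂/air to seven-point threefold dilutions from 400 µM; DMSO vehicle wells as control. MTT (5 mg/ml) added 2 h at 37 °C, supernatant removed, DMSO added, absorbance at 544 nm. CC50 is the concentration giving 50% viability reduction versus medium-only cells.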

[3] = Selectivity index, ratio of CC50 for human KB cells to IC50 for Leishmania donovani amastigotes infected in mouse J774A.1 cells; format: functional
Outline: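 SI = CC50 (KB cells, MTT, 72 h) divided by IC50 against intracellular amastigotes in J-774A.1 macrophages (luciferase read-out, 72 h).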

[4] = test system: Leishmania donovani; assay: Antileishmanial activity against Leishmania donovani MHOM/IN/80/Dd8 amastigotes infected in golden hamster assessed as inhibition of parasite multiplication at 50 mg/kg, ip for 5 days measured on day 7 by Giemsa staining; format: functional; settings: for inhibition in vivo at 50 mg/kg: MHOM/IN/80/Dd8, ip, route intraperitoneal
Outline: (§1)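 Golden hamsters (inbred, either sex, 40–45 g) infected intracardially with 1 × 10⁷ amastigotes each; infection establishes in 15–20 days. Animals randomized by biopsy parasite burden, 5–6 per sample. Dosing began 2 days after biopsy, five consecutive days. Post-treatment biopsy on day 7 after last dose, amastigotes counted by Giemsa staining. PI = 100 − [ANAT × 100/(INAT × TIUC)] versus untreated controls.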

[5] = test system: Leishmania donovani; assay: Antileishmanial activity against Leishmania donovani MHOM/IN/80/Dd8 amastigotes infected in golden hamster assessed as inhibition of parasite multiplication at 30 mg/kg, po for 5 days measured on day 7 by Giemsa staining; format: functional; outline: as §1

| SMILES | IC50 [1] [µM] | CC50 at 72 h [2] [µM] | Ratio CC50/IC50 [3] | inhibition in vivo at 50 mg/kg [4] [%] | inhibition [4] | inhibition in vivo at 30 mg/kg [5] [%] |
| --- | --- | --- | --- | --- | --- | --- |
| CSC(=CC(=O)/C=C/c1ccc(-n2ccnc2)cc1)SC | > 40 |  |  |  | inactive |  |
| CSC(=CC(=O)/C=C/c1ccccc1Cl)SC | > 40 |  |  |  | inactive |  |
| CSC(=CC(=O)/C=C/c1ccc(F)cc1)SC | > 40 |  |  |  | inactive |  |
| CSC(=CC(=O)/C=C/c1ccc([N+](=O)[O-])cc1)SC | > 40 |  |  |  | inactive |  |
| CSC(=CC(=O)/C=C/c1ccc(-n2cnnc2)cc1)SC | > 20 |  |  |  | inactive |  |

Continued, in another order:

| IC50 [1] [µM] | SMILES | CC50 at 72 h [2] [µM] | Ratio CC50/IC50 [3] | inhibition in vivo at 50 mg/kg [4] [%] | inhibition [4] | inhibition in vivo at 30 mg/kg [5] [%] |
| --- | --- | --- | --- | --- | --- | --- |
| 3.56 | COc1cc(/C=C/C(=O)C=C(SC)SC)ccc1OCc1ccccc1 | 204 | 57.26 | 78 |  |  |
| 12.5 | CCCCCCCCCCCCCCCCOP(=O)([O-])OCC[N+](C)(C)C [MILTEFOSINE] | 3.23 | 0.26 |  |  | 95.3 |
| 5.12 | CSC(=CC(=O)/C=C/c1cccc([N+](=O)[O-])c1)SC | 9.83 | 1.92 | 82.8 |  |  |
| > 20 | CSC(=CC(=O)/C=C/c1ccc(Cl)cc1)SC |  |  |  | inactive |  |
